High-throughput results (PubChem)
APJ antagonist – antagonists of human APJ apelin receptor; P35414; CHO-K1 APJ beta-arrestin complementation, luminescence; inhibition, % at 20 µM; 330,000 tested, 0.32% active; AID 2521;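 active means inhibition above about 40% at 20 µM, limit read from the data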;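 further: cells challenged with 10 nM apelin-13 agonist together with compound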
CCR6 antag – CCR6 (human) receptor antagonism; P51684; CHO-K1 CCR6 PathHunter beta-arrestin, luminescence, CCL20-stimulated; inhibition, % at 20 µM; 340,000 tested, 0.49% active; AID 493098;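 active means compounds whose inhibition of the agonist-driven luminescence signal at 20 µM reaches about 50%, limit read from the data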;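 further: cells stimulated with CCL20 at 14 nM final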
Target sequence (P51684 whole entry, looked up): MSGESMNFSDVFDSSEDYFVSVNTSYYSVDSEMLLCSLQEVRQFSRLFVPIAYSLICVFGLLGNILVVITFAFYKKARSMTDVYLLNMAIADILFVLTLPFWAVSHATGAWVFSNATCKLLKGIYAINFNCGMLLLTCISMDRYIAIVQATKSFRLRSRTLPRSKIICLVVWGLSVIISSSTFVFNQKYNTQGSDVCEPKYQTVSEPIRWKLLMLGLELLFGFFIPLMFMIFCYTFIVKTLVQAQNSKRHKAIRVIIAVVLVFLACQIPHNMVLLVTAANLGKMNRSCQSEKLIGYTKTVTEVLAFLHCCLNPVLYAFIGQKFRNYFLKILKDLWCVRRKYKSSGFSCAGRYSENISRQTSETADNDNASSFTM
CXCR6 inh – blocks human CXCR6 beta-arrestin recruitment; inhibition, % at 20 µM; CHO-K1 PathHunter CXCR6 beta-arrestin, luminescence; O00574; AID 602244; 360,000 tested, 0.36% active; in the data active means inhibition above about 34%, passing the limit was not always enough;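 further: antagonist mode with CXCL16 agonist at 10 nM final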
Target sequence (O00574 whole entry, looked up): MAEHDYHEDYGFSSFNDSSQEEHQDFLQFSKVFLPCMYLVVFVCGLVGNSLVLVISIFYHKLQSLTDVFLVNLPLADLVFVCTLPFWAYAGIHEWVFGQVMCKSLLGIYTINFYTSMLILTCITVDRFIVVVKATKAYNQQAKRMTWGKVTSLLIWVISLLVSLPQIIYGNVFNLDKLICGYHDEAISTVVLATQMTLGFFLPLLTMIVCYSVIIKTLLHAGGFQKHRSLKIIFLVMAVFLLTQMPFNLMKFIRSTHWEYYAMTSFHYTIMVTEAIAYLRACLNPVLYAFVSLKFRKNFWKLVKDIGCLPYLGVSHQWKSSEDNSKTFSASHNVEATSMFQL
B2AR ag – activates human beta-2 adrenergic receptor causing internalization; P07550; Am2.2-beta2AR cells, FAP receptor internalization, flow cytometry; response, % (test concentration not listed); 340,000 tested, 0.43% active; AID 504454;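 active means response above a set limit, near 3 SD of response in nonfluorescent compounds, cut at about 42% in these data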
APJ agonist – APJ receptor agonism. CHO-K1 APJ PathHunter beta-arrestin, luminescence; 0% DMSO wells, 100% apelin. 330,000 tested, 0.11% active. P35414. activation, % at 20 µM. AID 2520;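 active means activation more than six SD over the plate average, tested at 20 µM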
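Assay system: engineered CHO-K1 APJ arrestin reporter cells; Amount: 1000 CHO-K1 reporter cells seeded per well; Dosing: one dose, 20 µM compound, 1% DMSO; Times: compound stimulation 90 min at 25 °C, detection 60 min; Measured by: luminescent beta-gal fragment complementation, chemiluminescent substrate; Read-out: APJ–arrestin association signal; Controls: DMSO vs Apelin-13 10 nM.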
PfG6PD inh – PfG6PD (Plasmodium falciparum) enzyme inhibition | inhibition, % at 20 µM | AID 504690 | 350,000 tested, 0.78% active | PfGluPho enzyme, NADPH resazurin-diaphorase fluorescence;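 active means inhibition reaching at least a set limit at 20 µM in the primary screen, cut at about 59% in these data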
PfG6PD confirm – confirmation of Plasmodium falciparum G6PD inhibitors. inhibition, % at 20 µM. 2,400 tested, 34% active. recombinant PfGluPho, NADPH-diaphorase-resazurin fluorescence. shares compounds with PfG6PD inh. AID 504753;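 active means inhibition of at least 50% at 20 µM in any single replicate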
Diaph ctr 10uM – counter-screen for P. falciparum G6PD inhibitors: diaphorase inhibitors, oxidizers | inhibition, % at 20 µM | 820 tested, 39% active | shares compounds with PfG6PD inh | diaphorase-coupled resazurin reduction, fluorescence, NADPH 10 uM;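 active means average inhibition reaching 50% or more with the compound at 20 µM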;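 further: resorufin red fluorescence formed as diaphorase reduces resazurin using NADPH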
Diaphorase 30uM – counter-screen for P. falciparum G6PD inhibitors: diaphorase inhibitors, oxidizers | shares compounds with PfG6PD inh | Diaphorase/resazurin coupled assay, resorufin fluorescence, 30 uM NADPH | inhibition, % at 20 µM | 820 tested, 29% active;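 active means inhibition averaging 50% or more, tested at 20 µM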
Large screens that a line does not name were inactive (follow-up assays come after a bar, where shown); ! = not active in a repeat. Sampled rows, rich in hits. Any-hit rate of the full collection: about 1.7%.

Cc1ccc(-c2nn(C)c(=O)c3ccccc23)cc1CNC(=O)/C=C/c1ccccc1	PfG6PD inh 76.9 | PfG6PD confirm 76.0 | Diaph ctr 10uM 59.0 | Diaphorase 30uM inactive
CCOC(=O)c1c(-c2ccc(C)o2)csc1NC(=O)CN1CCOCC1	none
Cc1ccc(NS(=O)(=O)c2c(C(=O)N3CCCC3)c(C)n(C)c2C)cc1	none
CC1COCC(C)N1C1=C(Cl)C(=O)c2ccccc2C1=O (stereo unspecified)	B2AR ag 81, PfG6PD inh 75 (no result: APJ antagonist, CCR6 antag, APJ agonist) | PfG6PD confirm 64 | Diaph ctr 10uM inactive | Diaphorase 30uM inactive
COC(=O)CCC(=O)OC1(C)C(=O)C2=CN(CC3CC3)C(c3ccc(OC)cc3)=CC2=C(Br)C1=O (stereo unspecified)	PfG6PD inh 76 | PfG6PD confirm inactive
CCNc1cc(S(=O)(=O)C(F)(F)F)ccc1N	PfG6PD inh 72 | PfG6PD confirm inactive
COc1ccccc1N1CCN(/N=C/c2ccc(O)c(O)c2)CC1	PfG6PD inh 59.1 (no result: CXCR6 inh, B2AR ag) | PfG6PD confirm inactive
O=C(CNC(=O)c1ccc([N+](=O)[O-])cc1)c1ccccc1	none
COc1ccc(NC(=O)Nc2cccc([N+](=O)[O-])c2)cc1Cl	PfG6PD inh 61 | PfG6PD confirm inactive
CC1C=CCC2C(=O)N(c3cccc(C(=O)NCc4ccccc4)c3)C(=O)C12 (stereo unspecified)	none
COc1ccc(CNCCC(c2ccc(OC(C)C)cc2)C(C)C)cc1OC (stereo unspecified)	none
O=C(N/N=C/c1cccc2ccccc12)c1ccccc1Cl	PfG6PD inh 82.6 (no result: APJ antagonist, APJ agonist) | PfG6PD confirm inactive
O=C(O)c1ccc(S(=O)(=O)c2ccc(Sc3ccc(C(=O)O)c(C(=O)O)c3)cc2)cc1	none
NC(=O)c1ccc(N2CCN(c3ccc(O)cc3)CC2)c([N+](=O)[O-])c1	PfG6PD inh 66 | PfG6PD confirm inactive
CCCCn1c(CCl)nc2cc(S(=O)(=O)N3CCOCC3)ccc21	none
COc1cc(/C=N/n2cc(-c3ccccc3)[nH]c2=S)cc(OC)c1O	PfG6PD inh 60.7 | PfG6PD confirm 52.5 | Diaph ctr 10uM inactive | Diaphorase 30uM inactive
Oc1ccc(N2CCN(Cc3ccc(OCCCN4CCCCC4)cc3)CC2)cc1	PfG6PD inh 75 | PfG6PD confirm inactive
Nc1ccccc1SCc1csc(-c2ccc(Cl)cc2)n1	PfG6PD inh 60 | PfG6PD confirm inactive
O=C(CNc1ccccc1)c1ccc([N+](=O)[O-])cc1	PfG6PD inh 63.7 | PfG6PD confirm inactive
O=C(CSc1nnc(Cc2ccccc2)o1)Nc1cccc(F)c1	none
O=C(CCl)N1CCCC1c1ccc2c(c1)OCCO2 (stereo unspecified)	none
Cc1ccc(N2C(=O)CCC2=O)c(C)c1	none
Cn1c(SCc2ccccc2)nccc1=O	none (no result: APJ antagonist, APJ agonist)
COC(=O)c1ccc(CSc2nc3ccccc3[nH]2)o1	none
Cc1cc(C)c(Nc2n[nH]c(=S)s2)cc1C	PfG6PD inh 67 (no result: APJ antagonist, CCR6 antag, B2AR ag, APJ agonist) | PfG6PD confirm inactive
Cc1cc(Nc2ccc(Cl)cc2)nc(NCc2ccccc2)n1	PfG6PD inh 60.5 | PfG6PD confirm inactive
COc1ccc(CN(Cc2cccn2C)S(=O)(=O)c2ccc(C)cc2)cc1	PfG6PD inh 66.4 | PfG6PD confirm inactive
O=C(CNC(=O)c1ccco1)OCC(=O)c1ccc([N+](=O)[O-])cc1	PfG6PD inh 62.8 | PfG6PD confirm 66.4 | Diaph ctr 10uM inactive | Diaphorase 30uM inactive
O=C(Nc1nnc(S(=O)(=O)N2CCOCC2)s1)c1ccccc1	PfG6PD inh 62.7 | PfG6PD confirm inactive
Clc1ccc(-c2nc3ccc(Br)cn3c2Cc2ccccc2)cc1	PfG6PD inh 87.7 (no result: APJ antagonist, CCR6 antag, B2AR ag, APJ agonist) | PfG6PD confirm inactive
CN(C)C(=O)NC1c2ccccc2-c2ccccc21	none
CC(Oc1ccc(F)cc1)C(=O)Nc1cc(C(F)(F)F)ccc1-n1cncn1 (stereo unspecified)	none
COc1ccccc1CNC(=O)c1ccc2nc(N3CCOCC3)sc2c1	none
O=C1NC(C(=O)O)=CC(c2ccc([N+](=O)[O-])cc2)N1 (stereo unspecified)	PfG6PD inh 65 | PfG6PD confirm inactive
CCOc1ccc(N=Nc2ccc(O)c3ncccc23)cc1	none
O=C(Nc1ccc2oc(-c3cccnc3)nc2c1)c1cccnc1	none
COc1ccc(C(=O)Nc2ccc3ccccc3c2)c(OC)c1	PfG6PD inh 73.7 | PfG6PD confirm inactive
O=C(O)[C@H](Cc1c[nH]c2ccccc12)Nc1ncccc1[N+](=O)[O-]	none
Fc1ccc(-c2nc3ccc(Br)cn3c2Cc2ccccc2)cc1	PfG6PD inh 66.9 (no result: APJ antagonist, CCR6 antag, B2AR ag, APJ agonist) | PfG6PD confirm inactive
Cc1ccc(C(=O)Nc2cccc(S(=O)(=O)N3CCOCC3)c2)cc1[N+](=O)[O-]	none
Cc1ccc(Cn2nc(C)c(C(=O)NCC(c3cccs3)N3CCOCC3)c2Cl)cc1 (stereo unspecified)	none
Cc1cc(C(=O)Nc2ccc(Cl)cc2)c(C)n1-c1ccccc1	PfG6PD inh 98.0 | PfG6PD confirm inactive
CC1(C)CC2(CC(c3ccccc3F)c3ccc(O)c(O)c3O2)NC(=S)N1 (stereo unspecified)	PfG6PD inh 66 | PfG6PD confirm 70 | Diaph ctr 10uM inactive | Diaphorase 30uM inactive
c1cnc(N2CCN(c3nc4ccccc4n4cnnc34)CC2)nc1	none
O=C(Nc1ccccc1Cl)c1cc(C2CCCN(C(=O)c3cccc(O)c3)C2)on1 (stereo unspecified)	none (no result: APJ antagonist, CCR6 antag, B2AR ag, APJ agonist, PfG6PD inh)
COc1ccc2nc(-c3ccccc3)[nH]c2c1	none
COc1ccccc1N(CC(=O)N/N=C/c1ccccc1C(=O)O)S(C)(=O)=O	none
CCCCN1C(=O)C(CC(=O)NC2CCCC2)CC(C(=O)N2CCOCC2)=C1C (stereo unspecified)	none (no result: APJ antagonist, CCR6 antag, B2AR ag, APJ agonist)
Cc1ccc(Nc2cc(C)nc(-c3ccccc3)n2)cc1	PfG6PD inh 65.4 | PfG6PD confirm inactive
Cc1ccc(-c2csc(NC(=O)c3ccc(Br)cc3)c2C(=O)O)cc1	PfG6PD inh 117.1 | PfG6PD confirm 52.6 | Diaph ctr 10uM inactive | Diaphorase 30uM inactive
